Test results taken from ChEMBL document CHEMBL3580567 (J Med Chem, 2015).
Active and inactive are the calls of the source. The calls are words filed in the database; no cut-off is given here.

Key:
[1] = target: T1, Melatonin receptor type 1A (Homo sapiens, UniProt P48039); assay: Displacement of 2-[125I]-iodomelatonin from human melatonin receptor-1 transfected in CHO cell membranes after 120 mins
[2] = (§1) Induction of primary neuronal stem cell maturation derived from subgranular zone of dentate gyrus of Wistar rat hippocampus assessed as upregulation of MAP-2 expression incubated for 7 days by DAPI staining-based fluorescence microscopic analysis; format: functional; settings: Primary neuron
Method in brief: (§2)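 Neurospheres came from the SGZ of the dentate gyrus of adult male Wistar rats (8-12 weeks). They were grown in DMEM/F12 with 10 ng/mL EGF, 10 ng/mL FGF and B27. After 3 days, cultures were treated with compounds for 7 days. They were then plated on poly-L-lysine coverslips for 48 h with serum and without growth factors. Cells were immunostained for TuJ1 and MAP-2 with DAPI nuclei. Positive cells were counted by fluorescence microscopy in five NS per condition over three independent experiments. Untreated cultures gave basal values.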

[3] = as §1, with “differentiation” for “maturation”, “TuJ1” for “MAP-2”, “days followed by 48 hrs incubation in presence of serum and absence of EGF” for “days”; format: functional, tissue-based; settings: Primary neuron; method in brief: as §2
[4] = Induction of primary neuronal stem cell differentiation derived from subgranular zone of dentate gyrus of Wistar rat hippocampus assessed as upregulation of TuJ1 expression at 10 uM incubated for 7 days followed by 48 hrs incubation in presence of serum and absence of EGF by DAPI staining-based fluorescence microscopic analysis in presence of melatonin receptor antagonist luzindole; format: functional; settings: Primary neuron; method in brief: as §2
[5] = target: Cannabinoid receptor 1 (Homo sapiens) (UniProt P21554); assay: Binding affinity to CB1 receptor (unknown origin) at 10 uM
Chain of Cannabinoid receptor 1 (Homo sapiens) (P21554 whole entry): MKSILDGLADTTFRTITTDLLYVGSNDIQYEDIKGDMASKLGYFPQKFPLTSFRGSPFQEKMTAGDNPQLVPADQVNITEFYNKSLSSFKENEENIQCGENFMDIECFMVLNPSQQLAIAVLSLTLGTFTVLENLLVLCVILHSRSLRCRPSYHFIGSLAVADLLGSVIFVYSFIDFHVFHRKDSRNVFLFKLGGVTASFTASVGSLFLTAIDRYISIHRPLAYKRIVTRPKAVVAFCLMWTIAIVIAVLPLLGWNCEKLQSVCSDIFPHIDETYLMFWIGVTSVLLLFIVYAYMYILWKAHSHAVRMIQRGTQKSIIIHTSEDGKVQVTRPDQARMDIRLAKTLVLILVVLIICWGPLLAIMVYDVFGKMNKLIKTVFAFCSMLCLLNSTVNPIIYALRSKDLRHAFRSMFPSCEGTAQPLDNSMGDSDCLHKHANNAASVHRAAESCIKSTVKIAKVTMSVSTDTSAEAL

[6] = target: T2, Melatonin receptor type 1B (Homo sapiens) (UniProt P49286); assay: Agonist activity at human melatonin receptor-2 transfected in CHO cell membranes after 1 hr by GTPgammaS binding assay relative to melatonin; format: functional
T2 sequence (whole entry): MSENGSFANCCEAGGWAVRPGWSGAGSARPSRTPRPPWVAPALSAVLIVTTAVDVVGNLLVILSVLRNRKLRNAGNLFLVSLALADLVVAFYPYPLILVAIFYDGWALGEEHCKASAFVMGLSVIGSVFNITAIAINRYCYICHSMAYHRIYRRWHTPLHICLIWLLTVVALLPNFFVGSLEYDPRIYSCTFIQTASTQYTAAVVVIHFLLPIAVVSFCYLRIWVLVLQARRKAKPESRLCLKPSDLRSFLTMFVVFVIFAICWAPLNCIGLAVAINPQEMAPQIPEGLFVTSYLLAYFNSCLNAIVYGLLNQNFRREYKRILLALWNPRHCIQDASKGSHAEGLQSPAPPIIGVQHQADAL
Method in brief: (§3)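 CHO membranes (20 µg/mL) stably expressing human MT1 or MT2 in 20 mM HEPES pH 7.4, 100 mM NaCl, 3 µM GDP, 3 mM MgCl2, 20 µg/mL saponin. Incubated with 0.2 nM [35S]GTPγS for 1 h at rt, then filtered. Non-specific binding defined with 10 µM GTPγS. Seven concentrations in duplicate; EC50 and Emax fitted.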

[7] = target: Cannabinoid receptor 2 (Homo sapiens) (UniProt P34972); assay: Binding affinity to CB2 receptor (unknown origin) at 10 uM
Chain of Cannabinoid receptor 2 (Homo sapiens) (P34972 whole entry): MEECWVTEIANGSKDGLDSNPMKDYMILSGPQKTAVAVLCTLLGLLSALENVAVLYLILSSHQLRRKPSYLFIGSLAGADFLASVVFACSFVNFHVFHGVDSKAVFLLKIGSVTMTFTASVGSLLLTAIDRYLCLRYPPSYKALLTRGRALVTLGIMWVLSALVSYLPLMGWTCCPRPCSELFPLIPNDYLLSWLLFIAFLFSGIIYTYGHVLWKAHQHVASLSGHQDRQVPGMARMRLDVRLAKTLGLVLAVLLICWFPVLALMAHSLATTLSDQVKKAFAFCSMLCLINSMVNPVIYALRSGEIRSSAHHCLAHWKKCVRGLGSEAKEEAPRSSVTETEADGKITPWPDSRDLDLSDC

[8] = target: Sodium-dependent serotonin transporter (Homo sapiens) (UniProt P31645); assay: Binding affinity to SERT (unknown origin) at 10 uM
Chain of Sodium-dependent serotonin transporter (Homo sapiens) (P31645 whole entry, looked up): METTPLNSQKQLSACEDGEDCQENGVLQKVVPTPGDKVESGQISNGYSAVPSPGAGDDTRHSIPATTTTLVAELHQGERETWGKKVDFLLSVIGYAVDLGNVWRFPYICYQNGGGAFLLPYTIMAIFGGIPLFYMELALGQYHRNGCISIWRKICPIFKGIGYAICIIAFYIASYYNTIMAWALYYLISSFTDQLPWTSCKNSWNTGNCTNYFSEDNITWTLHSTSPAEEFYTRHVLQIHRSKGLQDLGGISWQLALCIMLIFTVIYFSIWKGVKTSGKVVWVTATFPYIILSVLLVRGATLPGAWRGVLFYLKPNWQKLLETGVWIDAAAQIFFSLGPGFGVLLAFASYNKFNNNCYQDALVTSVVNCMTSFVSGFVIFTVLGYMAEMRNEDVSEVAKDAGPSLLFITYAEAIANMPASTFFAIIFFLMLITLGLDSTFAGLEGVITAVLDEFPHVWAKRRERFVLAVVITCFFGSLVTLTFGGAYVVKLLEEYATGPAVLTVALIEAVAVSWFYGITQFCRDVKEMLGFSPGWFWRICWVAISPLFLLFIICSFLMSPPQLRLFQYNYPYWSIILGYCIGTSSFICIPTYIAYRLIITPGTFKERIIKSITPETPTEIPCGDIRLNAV

[9] = target: 5-hydroxytryptamine receptor 2A (Homo sapiens) (UniProt P28223); assay: Binding affinity to 5HT-2A receptor (unknown origin) at 10 uM
Chain of 5-hydroxytryptamine receptor 2A (Homo sapiens) (P28223 whole entry): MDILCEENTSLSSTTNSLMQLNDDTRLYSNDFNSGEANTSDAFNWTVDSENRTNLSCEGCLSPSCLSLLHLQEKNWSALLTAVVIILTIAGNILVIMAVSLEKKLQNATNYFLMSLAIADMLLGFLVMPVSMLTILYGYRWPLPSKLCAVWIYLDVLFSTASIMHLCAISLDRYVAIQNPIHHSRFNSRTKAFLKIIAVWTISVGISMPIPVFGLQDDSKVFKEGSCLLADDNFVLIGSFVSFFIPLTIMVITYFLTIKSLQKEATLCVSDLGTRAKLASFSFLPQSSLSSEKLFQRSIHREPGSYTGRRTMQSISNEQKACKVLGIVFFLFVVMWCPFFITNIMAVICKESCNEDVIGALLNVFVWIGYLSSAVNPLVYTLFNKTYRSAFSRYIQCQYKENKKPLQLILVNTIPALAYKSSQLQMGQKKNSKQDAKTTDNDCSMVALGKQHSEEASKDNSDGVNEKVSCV

[10] = target: 5-hydroxytryptamine receptor 2B (Homo sapiens) (UniProt P41595); assay: Binding affinity to 5HT-2B receptor (unknown origin) at 10 uM
Chain of 5-hydroxytryptamine receptor 2B (Homo sapiens) (P41595 whole entry): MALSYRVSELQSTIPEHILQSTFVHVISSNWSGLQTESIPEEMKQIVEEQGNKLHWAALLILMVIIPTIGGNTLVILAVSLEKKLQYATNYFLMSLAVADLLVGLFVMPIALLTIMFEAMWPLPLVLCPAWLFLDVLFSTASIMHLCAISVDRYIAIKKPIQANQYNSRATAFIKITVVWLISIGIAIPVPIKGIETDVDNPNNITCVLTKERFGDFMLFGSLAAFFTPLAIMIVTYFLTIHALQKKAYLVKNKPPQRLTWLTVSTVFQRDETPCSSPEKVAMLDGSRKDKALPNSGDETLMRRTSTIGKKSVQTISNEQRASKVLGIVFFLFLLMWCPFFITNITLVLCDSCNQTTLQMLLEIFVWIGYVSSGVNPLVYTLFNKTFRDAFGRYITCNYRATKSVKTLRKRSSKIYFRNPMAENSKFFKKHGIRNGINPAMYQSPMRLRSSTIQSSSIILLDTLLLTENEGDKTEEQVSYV

[11] = target: T3, Melatonin receptor type 1B (Homo sapiens, UniProt P49286); assay: Agonist activity at human recombinant melatonin receptor-2 expressed in CHO cells assessed as decrease of cAMP level after 10 mins by HTRF assay; format: functional, cell-based
T3 sequence (P49286 whole entry): T2 sequence (whole entry)
Method in brief: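 Functional agonist profiling was done by CEREP on cells expressing human recombinant MT receptors. MT1 was read by cellular dielectric spectroscopy and MT2 by homogeneous time-resolved fluorescence. The protocols are those on the company website.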

[12] = target: Glycogen synthase kinase-3 beta (Homo sapiens) (UniProt P49841); assay: Binding affinity to GSK-3beta receptor (unknown origin) at 10 uM
Chain of Glycogen synthase kinase-3 beta (Homo sapiens) (P49841 whole entry, looked up): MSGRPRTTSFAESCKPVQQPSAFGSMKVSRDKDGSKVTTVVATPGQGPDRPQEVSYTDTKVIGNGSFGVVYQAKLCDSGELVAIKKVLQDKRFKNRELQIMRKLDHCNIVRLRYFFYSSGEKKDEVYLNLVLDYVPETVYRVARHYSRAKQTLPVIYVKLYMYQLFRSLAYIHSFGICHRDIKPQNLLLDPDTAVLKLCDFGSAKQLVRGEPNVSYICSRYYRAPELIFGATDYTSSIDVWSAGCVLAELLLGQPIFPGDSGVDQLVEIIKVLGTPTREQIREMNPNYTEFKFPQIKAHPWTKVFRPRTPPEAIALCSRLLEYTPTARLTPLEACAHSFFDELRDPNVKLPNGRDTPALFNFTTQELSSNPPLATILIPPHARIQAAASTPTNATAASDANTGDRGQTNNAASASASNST

[13] = target: T1, Melatonin receptor type 1A; assay: Agonist activity at human melatonin receptor-1 transfected in CHO cell membranes after 1 hr by GTPgammaS binding assay relative to melatonin; format: functional; method in brief: as §3
[14] = target: T4, Peroxisome proliferator-activated receptor gamma (Homo sapiens) (UniProt P37231); assay: Binding affinity to PPARgamma (unknown origin) at 10 uM
T4 sequence (whole entry): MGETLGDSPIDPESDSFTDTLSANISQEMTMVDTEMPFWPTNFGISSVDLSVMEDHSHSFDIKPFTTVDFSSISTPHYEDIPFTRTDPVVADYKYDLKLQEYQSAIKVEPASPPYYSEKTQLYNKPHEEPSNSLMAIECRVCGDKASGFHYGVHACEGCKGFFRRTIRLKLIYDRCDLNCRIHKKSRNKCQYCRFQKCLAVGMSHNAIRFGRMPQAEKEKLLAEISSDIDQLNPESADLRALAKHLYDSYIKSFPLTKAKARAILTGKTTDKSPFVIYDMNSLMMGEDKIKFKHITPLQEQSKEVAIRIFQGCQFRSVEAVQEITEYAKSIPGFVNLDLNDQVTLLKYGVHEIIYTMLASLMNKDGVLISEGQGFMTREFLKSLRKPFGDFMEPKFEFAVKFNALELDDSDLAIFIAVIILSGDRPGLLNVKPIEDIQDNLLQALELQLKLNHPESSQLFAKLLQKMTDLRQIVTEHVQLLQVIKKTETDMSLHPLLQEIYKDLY

[15] = target: T3, Melatonin receptor type 1B; assay: Agonist activity at human melatonin receptor-2 transfected in CHO cell membranes after 1 hr by GTPgammaS binding assay; format: functional
[16] = target: T5, 5-hydroxytryptamine receptor 1A (Homo sapiens) (UniProt P08908); assay: Binding affinity to 5HT-1A receptor (unknown origin) at 10 uM
T5 sequence (whole entry): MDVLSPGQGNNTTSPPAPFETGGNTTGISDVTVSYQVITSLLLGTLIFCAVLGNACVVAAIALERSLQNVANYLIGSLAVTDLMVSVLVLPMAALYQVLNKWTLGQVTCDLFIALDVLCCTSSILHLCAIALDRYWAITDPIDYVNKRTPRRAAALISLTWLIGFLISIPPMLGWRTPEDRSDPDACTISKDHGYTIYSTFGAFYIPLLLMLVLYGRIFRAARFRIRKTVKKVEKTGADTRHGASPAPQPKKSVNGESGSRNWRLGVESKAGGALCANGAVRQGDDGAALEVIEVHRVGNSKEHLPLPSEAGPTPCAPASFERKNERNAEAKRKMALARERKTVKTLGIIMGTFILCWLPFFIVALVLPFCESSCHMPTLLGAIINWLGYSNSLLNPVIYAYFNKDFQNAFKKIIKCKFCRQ

[17] = as §1, with “expression at 10 uM” for “expression”, “analysis in presence of melatonin receptor antagonist luzindole” for “analysis”; format: functional, tissue-based; settings: Primary neuron; method in brief: as §2

T1 sequence (P48039 whole entry): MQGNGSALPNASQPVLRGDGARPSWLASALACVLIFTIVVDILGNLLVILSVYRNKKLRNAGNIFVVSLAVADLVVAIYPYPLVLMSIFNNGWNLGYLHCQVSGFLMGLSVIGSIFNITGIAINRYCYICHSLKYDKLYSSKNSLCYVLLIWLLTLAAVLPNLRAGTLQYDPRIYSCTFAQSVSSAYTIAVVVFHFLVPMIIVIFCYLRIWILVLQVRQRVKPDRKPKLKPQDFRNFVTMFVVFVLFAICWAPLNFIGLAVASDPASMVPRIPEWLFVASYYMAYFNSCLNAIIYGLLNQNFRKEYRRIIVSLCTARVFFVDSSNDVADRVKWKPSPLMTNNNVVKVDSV

- Ki [1]: 0.709 µM
- Activity [5]: inactive
- Emax [6]: 32%
- Activity [7]: inactive
- Activity [8]: inactive
- Activity [9]: inactive
- Activity [10]: inactive
- EC50 [11]: 1.6 µM
- Activity [12]: inactive
- Emax [13]: 19%
- Activity [14]: inactive
- EC50 [15]: 0.881 µM
- Activity [16]: inactive
Compound: COc1ccc2[nH]cc(CCc3nnc(C)o3)c2c1
- Activity [2]: Dose-dependent effect
- Activity [3]: Dose-dependent effect
- Activity [4]: inactive
- Activity [17]: inactive
